Measured values: ChEMBL document CHEMBL1141897, “Pyrrolidinedione derivatives as antibacterial agents with a novel mode of action” (Bioorg Med Chem Lett, 2005)
In brackets after ≈: the same amount, converted by molar mass.

How the values were obtained:
Assay type in all cases: functional
[1] = tested on: Escherichia coli; assay: Minimum inhibitory concentration of the compound againstEscherichia coli HN818 strain was determined
In short: (§1)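 Whole-cell MIC panel of the Gram-positive S. aureus 133 and S. pneumoniae G9A, plus two E. coli strains: Neumann (wild type) and HN818 (efflux pump deletion strain).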

[2] = tested on: Streptococcus pneumoniae; assay: Minimum inhibitory concentration against Streptococcus pneumoniae G9A strain was determined
[3] = tested on: Staphylococcus aureus; assay: Minimum inhibitory concentration of the compound against Staphylococcus aureus 133 strain was determined; in short: as §1
[4] = tested on: Escherichia coli; assay: Minimum inhibitory concentration of the compound againstEscherichia coli Neumann strainwas determined; in short: as §1
[5] = tested on: Escherichia coli; assay: Inhibitory concentration of the compound against Escherichia coli was determined
[6] = tested on: Staphylococcus aureus; assay: Inhibitory concentration of the compound against Staphylococcus aureus was determined

SMILES | MIC [1] | MIC [2] | MIC [3] | MIC [4] | IC50 [5] | IC50 [6]
C/C=C/C=C/C(=O)N[C@@H](CC(=O)N[C@H](C(=O)[C@@H]1C(=O)N(NC)C(=O)[C@H]1C)C(C)C)c1ccccc1 | 8 µg/mL (≈ 16.6 µM) | 16 µg/mL (≈ 33.2 µM) | 4 µg/mL (≈ 8.29 µM) | > 64 µg/mL | 14 nM | 105 nM
C/C=C/C=C/C(=O)N[C@@H](CC(=O)N[C@H](C(=O)[C@@H]1C(=O)N(C)C(=O)[C@H]1C)C(C)C)c1ccccc1 | 16 µg/mL (≈ 34.2 µM) | > 64 µg/mL | 16 µg/mL (≈ 34.2 µM) | > 64 µg/mL | 25 nM | 211 nM
CC(C)[C@H](NC(=O)C[C@H](NC(=O)/C=C/c1ccccc1)c1ccccc1)C(=O)[C@@H]1C(=O)NC(=O)[C@H]1C | 2 µg/mL (≈ 4.09 µM) | 32 µg/mL (≈ 65.4 µM) | 8 µg/mL (≈ 16.3 µM) | 32 µg/mL (≈ 65.4 µM) | 9 nM | 75 nM
C/C=C/C=C/C(=O)N[C@@H](CC(=O)N[C@H](C(=O)C1C(=O)NC(=O)CC1C)C(C)C)c1ccccc1 (stereo not given in full) | > 64 µg/mL | > 64 µg/mL | > 64 µg/mL | > 64 µg/mL | > 300 nM | > 1000 nM
C/C=C/C=C/C(=O)N[C@@H](CC(=O)N[C@H](C(=O)[C@@H]1C(=O)N(N(C)C)C(=O)[C@H]1C)C(C)C)c1ccccc1 | 4 µg/mL (≈ 8.05 µM) | 16 µg/mL (≈ 32.2 µM) | 4 µg/mL (≈ 8.05 µM) | > 64 µg/mL | 33 nM | 238 nM
C/C=C/C=C/C(=O)N[C@@H](CC(=O)N[C@H](C(=O)[C@@H]1C(=O)N(C)C(=O)[C@H]1CC)C(C)C)c1ccccc1 | > 64 µg/mL | > 64 µg/mL | > 64 µg/mL | > 64 µg/mL | > 200 nM | > 1000 nM
CC(C)[C@H](NC(=O)C[C@H](NC(=O)/C=C/c1ccc(Cl)c(Cl)c1)c1ccccc1)C(=O)[C@@H]1C(=O)NC(=O)[C@H]1C | 1 µg/mL (≈ 1.79 µM) | 32 µg/mL (≈ 57.3 µM) | 2 µg/mL (≈ 3.58 µM) | 8 µg/mL (≈ 14.3 µM) | 7 nM | 288 nM
COc1cccc(/C=C/C(=O)N[C@@H](CC(=O)N[C@H](C(=O)[C@@H]2C(=O)NC(=O)[C@H]2C)C(C)C)c2ccccc2)c1 | 2 µg/mL (≈ 3.85 µM) | 16 µg/mL (≈ 30.8 µM) | 4 µg/mL (≈ 7.7 µM) | 32 µg/mL (≈ 61.6 µM) | 4 nM | 43 nM
C/C=C/C=C/C(=O)N[C@@H](CC(=O)N[C@H](C(=O)[C@@H]1C(=O)N(CCOC)C(=O)[C@H]1C)C(C)C)c1ccccc1 | > 64 µg/mL | 64 µg/mL (≈ 125 µM) | 64 µg/mL (≈ 125 µM) | > 64 µg/mL | 150 nM | 1300 nM
CC(C)[C@H](NC(=O)C[C@H](NC(=O)/C=C/c1c[nH]cn1)c1ccccc1)C(=O)[C@@H]1C(=O)NC(=O)[C@H]1C | 64 µg/mL (≈ 133 µM) | > 64 µg/mL | > 64 µg/mL | > 64 µg/mL | 6 nM | 151 nM
C/C=C/C=C/C(=O)N[C@@H](CC(=O)N[C@H](C(=O)[C@@H]1C(=O)N(OCC)C(=O)[C@H]1C)C(C)C)c1ccccc1 | 64 µg/mL (≈ 129 µM) | 32 µg/mL (≈ 64.3 µM) | 8 µg/mL (≈ 16.1 µM) | > 64 µg/mL | 100 nM | 123 nM
CC(C)[C@H](NC(=O)C[C@H](NC(=O)/C=C/c1ccc(-c2ccccc2)cc1)c1ccccc1)C(=O)[C@@H]1C(=O)NC(=O)[C@H]1C | > 64 µg/mL | 16 µg/mL (≈ 28.3 µM) | 2 µg/mL (≈ 3.54 µM) | > 64 µg/mL | 37 nM | 540 nM
C/C=C/C=C/C(=O)N[C@@H](CC(=O)N[C@H](C(=O)[C@@H]1C(=O)N(C2CC2)C(=O)[C@H]1C)C(C)C)c1ccccc1 | > 64 µg/mL | > 64 µg/mL | > 64 µg/mL | > 64 µg/mL | 60 nM | 2560 nM
C/C=C/C=C/C(=O)N[C@@H](CC(=O)N[C@H](C(=O)[C@@H]1C(=O)NC(=O)[C@H]1C)C(C)C)c1ccccc1 | 4 µg/mL (≈ 8.82 µM) | 32 µg/mL (≈ 70.6 µM) | 8 µg/mL (≈ 17.6 µM) | 32 µg/mL (≈ 70.6 µM) | 6 nM | 96 nM
C/C=C/C=C/C(=O)N[C@@H](CC(=O)N[C@H](C(=O)C1CC(C)C(=O)NC1=O)C(C)C)c1ccccc1 (stereo not given in full) | > 64 µg/mL | > 64 µg/mL | > 64 µg/mL | > 64 µg/mL | 295 nM | > 1000 nM
C/C=C/C=C/C(=O)N[C@@H](CC(=O)N[C@H](C(=O)[C@H]1CC(=O)N(C)C1=O)C(C)C)c1ccccc1 | > 64 µg/mL | > 64 µg/mL | > 64 µg/mL | > 64 µg/mL | > 200 nM | > 1000 nM
CC(C)[C@H](NC(=O)C[C@H](NC(=O)/C=C/C(=O)O)c1ccccc1)C(=O)[C@@H]1C(=O)NC(=O)[C@H]1C | > 64 µg/mL | > 64 µg/mL | > 64 µg/mL | > 64 µg/mL | 2 nM | 317 nM
C/C=C/C=C/C(=O)N[C@@H](CC(=O)N[C@H](C(=O)C1CCC(=O)NC1=O)C(C)C)c1ccccc1 (stereo not given in full) | > 64 µg/mL | > 64 µg/mL | > 64 µg/mL | > 64 µg/mL | > 300 nM | > 1000 nM
C/C=C/C=C/C(=O)N[C@@H](CC(=O)N[C@H](C(=O)[C@@H]1C(=O)NC(=O)C1(C)C)C(C)C)c1ccccc1 | > 64 µg/mL | > 64 µg/mL | > 64 µg/mL | > 64 µg/mL | 54 nM | 900 nM
C/C=C/C=C/C=C/C(=O)N[C@@H](CC(=O)N[C@H](C(=O)[C@@H]1C(=O)NC(=O)[C@H]1C)C(C)C)c1ccccc1 | 32 µg/mL (≈ 66.7 µM) | 8 µg/mL (≈ 16.7 µM) | 8 µg/mL (≈ 16.7 µM) | > 64 µg/mL | 13 nM | 305 nM
